From ChEMBL document CHEMBL4819084, “Discovery of 3,5-dimethylisoxazole derivatives as novel, potent inhibitors for bromodomain and extraterminal domain (BET) family” (Bioorg Med Chem, 2021)

Columns and labels:
HCT-116 = experiment: Antiproliferative activity against human HCT-116 cells assessed as inhibition of cell proliferation at 2 uM incubated for 48 hrs by MTT assay relative to control; type: functional
Method in brief: (§1)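 Cryopreserved cells thawed at 37 °C, cultured one day, then seeded at 5000–10,000 cells/well in 96-well plates and left overnight to attach. Compound added at a single concentration or as a gradient series and incubated 48 h. MTT solution added and absorbance read.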

CT26 [1] = experiment: Antiproliferative activity against […] assessed as inhibition of cell proliferation at 2 uM incubated for 48 hrs by MTT assay relative to control; type: functional; conditions: Mus musculus; method in brief: as §1
[2] = target: Bromodomain-containing protein 4 (Homo sapiens, UniProt O60885); experiment: Inhibition of BRD4-BD1 (unknown origin) preincubated for 15 mins followed by substrate addition and measured after 1 hr
MCF7 = experiment: Antiproliferative activity against human MCF7 cells assessed as inhibition of cell proliferation at 2 uM incubated for 48 hrs by MTT assay relative to control; type: functional; method in brief: as §1
HepG2 [3] = experiment: Antiproliferative activity against human HepG2 cells assessed as inhibition of cell proliferation at 2 uM incubated for 48 hrs by MTT assay relative to control; type: functional; method in brief: as §1
U-266 [4] = experiment: Antiproliferative activity against human U-266 cells assessed as inhibition of cell proliferation at 0.1 uM incubated for 48 hrs by MTT assay relative to control; type: functional; method in brief: as §1
[5] = Cytotoxicity against human MCF-10A cells assessed as inhibition of cell proliferation at 2 uM incubated for 48 hrs by MTT assay; type: cell-based; method in brief: as §1
CT26 [6] = experiment: Antiproliferative activity against […] assessed as inhibition of cell proliferation incubated for 48 hrs by MTT assay; type: functional, cell-based; conditions: Mus musculus, CT26, 48 h; method in brief: as §1
HepG2 [7] = experiment: Antiproliferative activity against human HepG2 cells assessed as inhibition of cell proliferation incubated for 48 hrs by MTT assay; type: functional, cell-based; conditions: HepG2, 48 h; method in brief: as §1
U-266 [8] = experiment: Antiproliferative activity against human U-266 cells assessed as inhibition of cell proliferation incubated for 48 hrs by MTT assay; type: functional, cell-based; conditions: U-266, 48 h; method in brief: as §1

Row | SMILES | inhibition at 2 µM (HCT-116) | inhibition at 2 µM (CT26 [1]) | IC50 [2] | inhibition at 2 µM (MCF7) | inhibition at 2 µM (HepG2 [3]) | inhibition at 0.1 µM (U-266 [4]) | inhibition at 48 h, 2 µM [5] | IC50 (CT26 [6]) | IC50 (HepG2 [7]) | IC50 (U-266 [8])
1 | Cc1noc(C)c1-c1ccc2c(c1)C(c1ccccc1)N(CC(=O)N1CCN(c3ccc4nnc(Cl)n4n3)CC1)C(=O)N2C (stereo not given) | 48.9% | 27.5% | 0.0056 µM | 33.4% | 28.5% | 19.8% | 10.9% |  |  | 
2 | Cc1noc(C)c1-c1ccc2c(c1)C(c1ccccc1)N(CCCCBr)C(=O)N2C (stereo not given) |  |  | 0.013 µM |  |  |  |  |  |  | 
3 | Cc1noc(C)c1-c1ccc2c(c1)C(c1ccccc1)N(CCCCCN1CCN(c3ccc4nnc(Cl)n4n3)CC1)C(=O)N2C (stereo not given) | 39% | 33.8% | 0.0088 µM | 33.4% | 39.8% | 48.4% | 9.3% | 11.8 µM | 14 µM | 1.99 µM
4 | Cc1noc(C)c1-c1ccc2c(c1)C(c1ccccc1)N(CCCCCCN1CCN(c3ccc4nnc(Cl)n4n3)CC1)C(=O)N2C (stereo not given) | 44.7% | 20.3% | 0.0031 µM | 33.1% | 51.9% | 45.5% | 5.3% | 7.95 µM | 9.45 µM | 2.12 µM
5 | Cc1noc(C)c1-c1ccc2c(c1)C(c1ccccc1)N(CCCCCC(=O)N1CCN(c3ccc4nnc(Cl)n4n3)CC1)C(=O)N2C (stereo not given) | 38.4% | 25.1% | 0.0092 µM | 33.6% | 30.7% | 31.3% | 14.7% |  |  | 
6 | Cc1noc(C)c1-c1ccc2c(c1)C(c1ccccc1)N(Cc1nc(-c3ccccc3)cs1)C(=O)N2C (stereo not given) | 26.7% | 15.5% |  | 29.1% | 44.5% | 12.7% | 2.7% |  |  | 
7 | Cc1noc(C)c1-c1ccc2c(c1)C(c1ccccc1)NC(=O)N2C (stereo not given) | 27.8% | 44% | 0.053 µM | 33.5% | 32.5% | 13.1% | 6.8% | 36 µM | 18.8 µM | 35.4 µM
8 | Cc1noc(C)c1-c1ccc2c(c1)C(c1ccccc1)N(Cc1nc(-c3ccc(F)cc3)cs1)C(=O)N2C (stereo not given) | 33.3% | 16.4% |  | 27.4% | 41.1% | 12.6% | 8.5% |  |  | 
9 | Cc1noc(C)c1-c1ccc2c(c1)C(c1ccccc1)N(Cc1nnc(-c3ccccc3)o1)C(=O)N2C (stereo not given) | 31.4% | 30.1% | 0.055 µM | 34.1% | 34.7% | 26.7% | 12.4% | 21.2 µM | 19.5 µM | 3.45 µM
10 | Cc1noc(C)c1-c1ccc2c(c1)C(c1ccccc1)N(Cc1ncc(-c3ccccc3)o1)C(=O)N2C (stereo not given) | 30% | 21.2% | 0.105 µM | 34% | 50.6% | 15.1% | 3.7% |  |  | 
11 | Cc1nc(-c2ccc(F)cc2)sc1CN1C(=O)N(C)c2ccc(-c3c(C)noc3C)cc2C1c1ccccc1 (stereo not given) | 26% | 28.8% |  | 33.4% | 26.4% | 10% | 6.5% |  |  | 
12 | Cc1noc(C)c1-c1ccc2c(c1)C(c1ccccc1)N(Cc1nnc(-c3ccc(F)cc3)o1)C(=O)N2C (stereo not given) | 36.6% | 24% | 0.058 µM | 26.7% | 52.8% | 26.8% | 0.7% |  |  | 
13 | Cc1noc(C)c1-c1ccc2c(c1)C(c1ccccc1)N(Cc1nnc(-c3ccccc3)s1)C(=O)N2C (stereo not given) | 26.9% | 28.1% | 0.074 µM | 35.7% | 35.2% | 20.3% | 3.3% |  |  | 
14 | CCS(=O)(=O)Nc1ccc(Oc2ccc(F)cc2F)c(-c2cn(C)c(=O)c3[nH]ccc23)c1 [MIVEBRESIB] |  |  |  |  |  |  |  | 48.3 µM |  | 2.03 µM
15 | Cc1noc(C)c1-c1ccc2c(c1)C(c1ccccc1)N(CCOCCN1CCN(c3ccc4nnc(Cl)n4n3)CC1)C(=O)N2C (stereo not given) | 18.7% | 25.1% | 0.012 µM | 34.7% | 36.7% | 29.5% | 6% | 22.9 µM | 21 µM | 3.05 µM
16 | Cc1noc(C)c1-c1ccc2c(c1)C(c1ccccc1)N(Cc1csc(-c3ccc(F)cc3)n1)C(=O)N2C (stereo not given) | 31.8% | 17% |  | 37.9% | 31.3% | 8.4% | 6.8% |  |  | 
17 | Cc1nc(-c2ccccc2)sc1CN1C(=O)N(C)c2ccc(-c3c(C)noc3C)cc2C1c1ccccc1 (stereo not given) | 28.3% | 20.1% |  | 35.1% | 29.2% | 7.19% | 4.9% |  |  | 
18 | Cc1sc2c(c1C)C(c1ccc(Cl)cc1)=N[C@@H](CC(=O)OC(C)(C)C)c1nnc(C)n1-2 | 30.3% | 37.9% |  | 35.4% | 22.2% | 35.7% | 6.5% | 28.7 µM | 18.4 µM | 3.45 µM
19 | Cc1noc(C)c1-c1ccc2c(c1)C(c1ccccc1)N(Cc1csc(-c3ccccc3)n1)C(=O)N2C (stereo not given) | 28.4% | 23.5% |  | 17.5% | 34% | 10.4% | 4.4% |  |  | 
20 | Cc1noc(C)c1-c1ccc2c(c1)C(c1ccccc1)N(CCCCCCCC(=O)N1CCN(c3ccc4nnc(Cl)n4n3)CC1)C(=O)N2C (stereo not given) | 14.1% | 8.8% | 0.037 µM | 28.7% | 13.6% | 8.5% | 0.5% |  |  | 
